Test results reported in PubChem BioAssay.
Inconclusive results are not listed.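 How the source made its calls, unless noted: active means RAM network inhibition above 8.4% in each of two replicates, 3 SD over the compound average; inconclusive means above 8.4% inhibition in only one replicate; inactive means 8.4% inhibition or less in each replicate.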

Legend:
[1] = OD615 S. cerevisiae growth inhibition, permissive medium, pilot counter-assay, permissive growth control for S. cerevisiae lifespan shortening project (AID 705;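 active means growth inhibition above 25% in both replicates, a cutoff set 3 SD above the mean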); conditions: OD615, 24 h, at 10 µM, hits give high values
How it was run: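 System – S. cerevisiae with engineered DeaD lifespan system · Buffer or medium – SC raffinose/galactose permissive medium · Schedule – cells pre-grown 4 h, then 24 h compound exposure, 30 °C humidified · Technique – culture turbidity as optical density at 615 nm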

[2] = Restrictive medium S. cerevisiae growth inhibition, OD615, pilot screen of yeast lifespan reduction project, restrictive growth control (AID 706;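 active means growth inhibition above a set limit, 3 SD over mean compound inhibition, in both replicates, cut at about 43% in these data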;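 further: modified DeaD lifespan yeast strain shifted to restrictive glucose medium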); conditions: OD615, 48 h, at 10 µM, hits give high values
How it was run: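 Material: engineered S. cerevisiae DeaD strain / Medium: glucose-based CSMM-D restrictive medium / Compound: single dose of 10 µM compound final, 0.25% DMSO / Timing: 4 h pre-incubation, 48 h exposure at 30 °C / Technique: OD615 absorbance reading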

[3] = viability gain of MRP-1-high H69AR cells under doxorubicin, pilot screen, MRP-1 activator project, CellTiter-Glo, duplicate (AID 807;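 active means viability increase at or above a cutoff of the median across tested compounds plus 3 SD, cut at about 8.5% in these data, passing the limit was not always enough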;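 further: compound pretreatment 18-22 h then 72 h combined with doxorubicin; 0% = doxorubicin alone and 100% = vehicle without doxorubicin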); conditions: H69AR viability with doxorubicin, CellTiter-Glo luminescence; at 10 µM; hits give high values
[4] = growth suppression of beta-catenin knockout HCT116, pilot screen, human colon tumor cells (AID 823;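 active means cell viability at or below a set limit in both duplicate runs, the limit being the all-compound median minus 4 SD, cut at about 23% in these data, passing the limit was not always enough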;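 further: 0% = wells killed by 20 µM Hyamine and 100% = untreated DMSO cell wells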); conditions: CellTiter-Glo, 60 h, at 10 µM, hits give low values
[5] = growth suppression of PTEN-deleted HCT116, pilot screen, cell-based, HCT116 clonal line, CellTiter-Glo (AID 824;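 active means viability at or below 27.92% in each of two runs, the all-compound median minus 4 SD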;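 further: 0% = 20 µM Hyamine control and 100% = vehicle cell control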); conditions: 60 h, at 10 µM, hits give low values
[6] = inhibitors of the yeast RAM network, pilot screen, dse1pr::URA3 reporter, 5-FOA selection (AID 869;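 active means inhibition over a set limit, the all-compound mean plus 3 SD, in both replicate runs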;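 further: 0% = DMSO wells with no growth and 100% = 10 µM 1-NA-PP1 with full growth; RAM network block rescues cells from 5-FOA so hits raise OD615 growth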); conditions: S. cerevisiae dse1pr::URA3 5-FOA growth, OD615, 2 d; at 10 µM; hits give high values; strain carries analog-sensitive mutant Cbk1 kinase
[7] = RAM signaling pathway blockade in yeast – S. cerevisiae, Pdr1DBD-CYC8 efflux-inhibited sensitized strain, primary screen (AID 1298);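 further: 0% = DMSO untreated cells without growth and 100% = 10 µM 1-NA-PP1 full growth; higher means more yeast growth rescued from 5-FOA killing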; conditions: S. cerevisiae cbk1-as DSE1-URA3 strain, 5-FOA growth OD615, 2 d; at 50 µM; hits give high values

CCCC(=O)N1CCN(C2=NS(=O)(=O)c3ccccc32)CC1
inactive: growth inhibition [1] -0.28% | growth inhibition [2] 12.9% | viability increase [3] -0.68% | viability [4] 103% | viability [5] 98.5% | inhibition [6] -0.175% | RAM network inhibition [7] 3.82%

C#CCn1c(=NC(=O)CN2C(=O)CCC2=O)sc2cccc(C)c21
inactive: growth inhibition [1] -15.5% | growth inhibition [2] -1.5% | viability increase [3] -3.32% | viability [4] 93.3% | viability [5] 88.8% | inhibition [6] 1.89% | RAM network inhibition [7] 2.03%

O=C(CN(Cc1ccc(F)cc1)S(=O)(=O)c1ccccc1)N1CCCCC1
inactive: growth inhibition [1] -9.46% | growth inhibition [2] -3.51% | viability increase [3] -2.51% | viability [4] 97.3% | viability [5] 89.8% | inhibition [6] 0.975% | RAM network inhibition [7] 4.25%

CCOC(=O)C1=C(Nc2cccc(Cl)c2)OCC1=O
inactive: growth inhibition [1] -17.9% | growth inhibition [2] 3.65% | viability increase [3] -1.85% | viability [4] 102% | viability [5] 99% | inhibition [6] 2.21% | RAM network inhibition [7] 4.51%

O=C(NCCn1ccc2ccccc21)C1CCCCC1
inactive: growth inhibition [1] -13.3% | growth inhibition [2] -15.1% | viability increase [3] -0.84% | viability [4] 87.7% | viability [5] 87.2% | inhibition [6] 2.12% | RAM network inhibition [7] 2.92%

OCCn1c(SCCOc2ccccc2F)nc2ccccc21
inactive: growth inhibition [1] -4.44% | growth inhibition [2] -1.06% | viability increase [3] -3.24% | viability [4] 91.5% | viability [5] 88.4% | inhibition [6] 2.67% | RAM network inhibition [7] 2.71%

O=C(COc1cc(=O)n2c(n1)SCCC2)c1ccccc1
inactive: growth inhibition [1] -6.77% | growth inhibition [2] -2.62% | viability increase [3] -1.08% | viability [4] 102% | viability [5] 92.7% | inhibition [6] 1.56% | RAM network inhibition [7] 1.89%

COCCn1c(SCC(=O)Nc2cc(Cl)ccc2OC)nc2c(c1=O)SC(C)C2 (stereo not drawn)
inactive: growth inhibition [1] 1.23% | growth inhibition [2] 0.95% | viability increase [3] -6.28% | viability [4] 83.3% | viability [5] 78% | inhibition [6] 2.55% | RAM network inhibition [7] -0.36%

CCOC(=O)N1CCC(N2Cc3cccc(C(=O)Nc4ccc(OC)c(OC)c4)c3C2=O)CC1
inactive: growth inhibition [1] -7.4% | growth inhibition [2] -0.92% | viability increase [3] -3.99% | viability [4] 66.2% | viability [5] 66.8% | inhibition [6] 2.03% | RAM network inhibition [7] 1.98%

COc1ccc(CNC(=O)c2cc(C3CC3)on2)cc1
inactive: growth inhibition [1] -3.07% | growth inhibition [2] 6.49% | viability increase [3] -1.95% | viability [4] 94.3% | viability [5] 95.5% | inhibition [6] -0.84% | RAM network inhibition [7] -2.3%

c1ccc2c(c1)nc(NCC1CCCO1)c1nnnn12 (stereo not drawn)
inactive: growth inhibition [1] -4.03% | growth inhibition [2] 4.6% | viability increase [3] -3.64% | viability [4] 101% | viability [5] 97.6% | inhibition [6] 1.34% | RAM network inhibition [7] 2.87%

CCn1c(SCC(=O)Nc2cccc(F)c2)nc2c(c1=O)SC(C)C2 (stereo not drawn)
inactive: growth inhibition [1] -11.8% | growth inhibition [2] -1.47% | viability increase [3] -0.53% | viability [4] 94.8% | viability [5] 86.8% | inhibition [6] 1.57% | RAM network inhibition [7] 4.64%

COC(=O)c1ccccc1NC(=O)CS(=O)(=O)Cc1nc(-c2ccc(C)cc2)oc1C
inactive: growth inhibition [1] -9.1% | growth inhibition [2] -21.8% | viability increase [3] -2.52% | viability [4] 93.5% | viability [5] 87.8% | inhibition [6] 4.7% | RAM network inhibition [7] 4.03%

CCC(=O)NCc1nc2ccccc2n1Cc1ccccc1F
inactive: growth inhibition [1] -7.37% | growth inhibition [2] -27% | viability increase [3] -0.04% | viability [4] 99.1% | viability [5] 99.2% | inhibition [6] 0.885% | RAM network inhibition [7] 2.45%

COc1ccccc1CC(=O)N1CCN(c2cccc(C(F)(F)F)c2)CC1
inactive: growth inhibition [1] -9.59% | growth inhibition [2] 5.32% | viability increase [3] 1.84% | viability [4] 39.9% | viability [5] 60.9% | inhibition [6] 1.1% | RAM network inhibition [7] 7.84%

Cc1n[nH]c(C)c1S(=O)(=O)N(CC(=O)NC1CCCC1)c1ccc(C(C)C)cc1
inactive: growth inhibition [1] -7.41% | growth inhibition [2] 9.02% | viability increase [3] -3.3% | viability [4] 80.3% | viability [5] 76.9% | inhibition [6] 0.63% | RAM network inhibition [7] 3.37%

CCNC(=O)c1c(C)nc2ccccn12
inactive: growth inhibition [1] 3.27% | growth inhibition [2] -7.95% | viability increase [3] -3.03% | viability [4] 101% | viability [5] 91% | inhibition [6] -0.1% | RAM network inhibition [7] 0.67%

Cn1cnnc1SCC(=O)Nc1ccccc1
inactive: growth inhibition [1] -6.99% | growth inhibition [2] -16.3% | viability increase [3] 2.03% | viability [4] 100% | viability [5] 102% | inhibition [6] -0.32% | RAM network inhibition [7] 1.79%

CCc1nnc(NC(=O)c2cccs2)s1
inactive: growth inhibition [1] -21.3% | growth inhibition [2] -3.98% | viability increase [3] 2.17% | viability [4] 102% | viability [5] 90.1% | inhibition [6] 1.29% | RAM network inhibition [7] 0.32%

CCn1c2ccccc2c2cc(NC(=O)C3CCN(S(=O)(=O)c4cccs4)CC3)ccc21
inactive: growth inhibition [1] -8.9% | growth inhibition [2] -16.2% | viability increase [3] -5.99% | viability [4] 59.3% | viability [5] 66.2% | inhibition [6] 0.19% | RAM network inhibition [7] 4.66%

O=C(NCc1ccccc1Cl)c1cnc2n(c1=O)CCS2
inactive: growth inhibition [1] 3.67% | growth inhibition [2] 0.685% | viability increase [3] -0.78% | viability [4] 99.9% | viability [5] 96.9% | inhibition [6] 0.995% | RAM network inhibition [7] -0.68%

Cn1c(=O)oc2cc(S(=O)(=O)N3CCC(N4CCCCC4)CC3)ccc21
inactive: growth inhibition [1] -15.8% | growth inhibition [2] -13.1% | viability increase [3] -1.67% | viability [4] 98.7% | viability [5] 93% | inhibition [6] -0.02% | RAM network inhibition [7] 1.06%

CCn1c(N)nc2c1c(=O)n(C)c(=O)n2C
inactive: growth inhibition [1] 4.48% | growth inhibition [2] -1.29% | viability increase [3] -1.39% | viability [4] 108% | viability [5] 98.9% | inhibition [6] 0.32% | RAM network inhibition [7] 2.67%

Nc1sc2c(c1C(=O)NC1CCS(=O)(=O)C1)CCCC2 (stereo not drawn)
inactive: growth inhibition [1] -5.31% | growth inhibition [2] -3.38% | viability increase [3] 0.13% | viability [4] 93.3% | viability [5] 99.1% | inhibition [6] 1.67% | RAM network inhibition [7] 3.3%
